Assay results from different studies.
Compare with care: the assays were run in different laboratories.
Effect on: cell growth or viability

CC(=O)ON=C1C=CC(=C(C#N)c2ccccc2)C=C1  IC50 (HDF-1; MTT; 24 h): 27.4 µg/mL
C=C(NC(=O)C(=C)NC(=O)c1csc(C2=N[C@@H]3c4csc(n4)[C@H]4NC(=O)c5csc(n5)[C@H]([C@](C)(O)[C@@H](C)O)NC(=O)[C@H]5CSC(=N5)/C(=C/C)NC(=O)[C@H]([C@@H](C)O)NC(=O)c5csc(n5)[C@]3(CC2)NC(=O)[C@H](C)NC(=O)C(=C)NC(=O)[C@H](C)NC(=O)[C@H]([C@@H](C)CC)N[C@@H]2C=Cc3c([C@H](C)O)cc(nc3[C@H]2O)C(=O)O[C@@H]4C)n1)C(N)=O  EC50 (ES-2): 1.2 µM
Cc1nc(Nc2ncc(C(=O)Nc3c(C)cccc3Cl)s2)cc(N2CC[C@H](O)C2)n1  inhibition (CCRF-CEM; ATP luminescence; 10 µM; 72 h): 14%
O=C(N[C@@H](CSCc1nc2cc([N+](=O)[O-])ccc2[nH]1)C(=O)NO)c1ccccc1  IC50 (HCC4006; MTT; 48 h): < 500 µM
COc1ccc(-c2nn(-c3ccccc3)cc2C=Nc2c(N)nc(S)nc2O)cc1  CC50 (CCRF-CEM; 48 h): < 20 µM
COc1cccc2c1C(=O)c1c(O)c3c(c(O)c1C2=O)C[C@@](O)(C(=O)CO)C[C@@H]3O[C@H]1C[C@H](N)[C@H](O)[C@H](C)O1  IC50 (RKO; 96 h): 0.00473 µM
Nc1nc(S)nc(O)c1N=Cc1cn(-c2ccccc2)nc1-c1ccccc1  CC50 (CCRF-CEM; 48 h): < 20 µM
C[C@H](Nc1ccc2c(c1)OCCn1cc(N3C(=O)OC[C@H]3C(F)F)nc1-2)C(N)=O  EC50 (HCC202; ATP luminescence; 5 days): 0.0154 µM
Nc1nc(S)nc(O)c1N=Cc1cn(-c2ccccc2)nc1-c1ccc([N+](=O)[O-])cc1  CC50 (CCRF-CEM; 48 h): > 40 µM
O=C(N[C@@H](CSCc1ccc([N+](=O)[O-])cc1)C(=O)NO)c1ccccc1  IC50 (HCC4006; MTT; 48 h): 10.1 µM
Nc1nc(S)nc(O)c1N=Cc1cn(-c2ccccc2)nc1-c1ccc(Cl)cc1  CC50 (CCRF-CEM; 24 h): 15.1 µM
CN1CCC(NC2CCc3[nH]c4c(C(N)=O)ccc(-c5ccccc5Cl)c4c3C2)CC1 (stereo not drawn)  IC50 (RKO; 96 h): 0.00017 µM
